Source: the RNAGym collection of RNA variant scans (doi:10.1101/gad.245936.114)
Fewer inactive variants are shown than the library holds.

B1: tRNA (parent)
chain: CUCUCGGUAGCCAAGUUGGUUUAAGGCGCAAGACUUUAAUUUAUCACUACGAAAUCUUGAGAUCGGGCGUUCGACUCGCCCCCGGGAGAUUUUUUCCUCGAGCAA

Variants of: B1
Test: nonsense suppression (GFP-seq) (ratio to wild type); higher = more function; SUP4oc tRNA, yeast GFP reporter sort-seq
How it was run: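 Yeast carrying genome-integrated SUP4oc tRNA variants from a library with ~3% random mutations were grown in raffinose/galactose medium with 80 mg/L adenine. Each strain also carried a galactose-driven GFP ochre reporter and RFP. Cells were sorted into GFP/RFP bins, and each bin was Illumina-sequenced (phred ≥30). Nonsense suppression (GFPSEQ) is the bin median GFP/RFP, weighted by each variant's estimated cell share per bin, relative to wild-type SUP4oc; variants needed ≥100 reads and ≥30 cells.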

Variant	nonsense suppression
CUCUCGGUCGCCAAGUUGGUUUAAGGCGUAAGACUUUAAUUUAUCACUACGAAAUCUUGAGAUCGGGCGUUCGACUCGCCCCCGGGAGAUUUUUUCCUCGAGCAA [A9C C29U]	0.751
CUCUCAGUAACCAAGUUGCUUUAAGGCGCAAGACUUUAAUUUAUCACUACGAAUUCUUGAGAUCGGGCGUUCCACUCGCCCCCGGGAUAUUUUUUCCUCGAGCAA [G6A G10A G19C A54U G73C G88U]	≤ 0.026
CUCUCGGUAGCCAAGUUGGUUUACGACGCUAGACUUUAAUUUAUCACUACGAAAUCUUGAGAUCGGGCGUUCGACUCGCGGCCGGGAGAUUUUUUCCUCGAGCAA [A24C G26A A30U C80G C81G]	≤ 0.026
CUCUCGGUAGCCAAGUUGGUUUACGGCGCAAGACUUUAAUUUAUCACUACGAAAUCUUGUGAACGGGCGUUCGACUCGCCCCCGGGAGAUUUUUUCCUCGAGCAA [A24C A60U U63A]	0.112
CUCUCGGUGGCCAAGUUGGUUUAAGGCGCAAGACUUUAAUUUAUCACUACGAAAUCUUGAGAUCGGGCGUUGGACGCGCCCCCGGGAUAUUUUUUCCUCGAGCAA [A9G C72G U76G G88U]	≤ 0.026
CUCUCGGUAGCCAAGUUGGUUUAACGCGCUAGACUUUAAUUUAUCACUACGAAAUCUUGAGAUCGGGCGUUCGACUCGCCCCCGGGAGAUUUUUUCCUCGAGCAA [G25C A30U]	0.0299
CUCUCGGUAGCCAAGUUGGUUGAAGGCGCAAGACUUUAAUUUAUCACUACGAAAUCUUGAGAUCGGGCGUUCGACUCGCCCCCGGGGGAUUUUUUCCUCGAGCAA [U22G A87G]	0.886
CUCUCGGUAGCCUAGUUGGUUGAAGGCGCAAGACUUUAAUUUAUCACUACGAAAUCUUGAGAUCGGGCGUUCGACUCGCCCCCGGGAGAUUUUUUCCUCGAGCAA [A13U U22G]	1.06
CUCUCGGUAGCCAAGUUGGUUCACGGCGCAAGACUUUAAUUUAUCACUACGAAAUCUUGAGAUCGGGCGUUCGACUCGCCCCCGGGAGAUUUUUUCCUCGAGCAA [U22C A24C]	1.01
CUCUCGGUAGCCAAGUUGGUUUAAGGCGCAAGACUUUAAUUUAUCACUACGAAAUCUUGAGAUCGGGGAUUCGACUCGCCCCCGGGAGAUUUUUUCCUCGAGCAA [C68G G69A]	≤ 0.026
CUCUCGGUAACCAAGUUGGUUUAAGGCGCACGACUUUAAUUUAUCACUACGAAAUCUUGAGAUCGGGCGUUCGACUCGCCCCCGGGAGAUUUUUUCCUCGAGCAA [G10A A31C]	≤ 0.026
CUCUCGGUAGCCAAGUUGGUCUAAGGCUCAUGGCUUUAAUUUAUCACUACGAAAUCUUGAGAUCGGGCGUUCGACUCUACCCCGGGAGAUUUUUUCCUCGAGCAA [U21C G28U A31U A33G G78U C79A]	≤ 0.026
CUCUCGGUAGCCAAGUUGGUUUAAGGCGCAAGACUUUAAUUUAUCACUACGAAAUCUUGAGAUCGGGCGUUCGACUCGCCCCCCCGAGAUUUUUUCCUCGAGCAA [G84C G85C]	0.0289
CUCUCGGUAGCCAAGUUCGUUUAAGGCGUAAGACUUUAAUUUAUCACUACGAAAUCUUGAGAUCGGGCGUUCGACUCGCCCCCGAGAAAUUUUUUCCUCGAGCAA [G18C C29U G85A G88A]	≤ 0.026
CUGUCGGUAGCCAAGUUGGUUUAAGGCACAAGACUUUAAUUUAUCACUACGAAACCUUGAGAUCGGGCGUUCGACUCGCCCCCGGUAUAUUUUUUCCUCGAGCAA [C3G G28A U55C G86U G88U]	≤ 0.026
CUUUCGGCAGCCAAGUUGGUUUAAGGCGCAAGACUUUAAUUUAUCACUACGAAAUCUUGAGAUCGGGCGUUCGACUCGCCCCCGGGAGAUUUUUUCCUCGAGCAA [C3U U8C]	0.0916
CUCUCGGUAGCCAAGUUGGGUUAAGGCGCAAGACUUUAAUUUAUCACUACGAAAUCUUGGGAUCGGGCGUUCGACUCGCCCCCGGGAGAUUUUUUCCUCGAGCAA [U20G A60G]	0.477
CUCUCGGUAGUCAAGUUGGUUUAAGACGCAAGACUUUAAUUUAUCACUACGAAAUCUUGAGACCGGGCGUUCGACUCGCCCCCGGGAGAUUUUUUCCUCGAGCAA [C11U G26A U63C]	0.212
CUCUCGGUAGCCAUGUUGGUUUAAGACGCAAGACUUUAAUUUAUCACUACGAAAUCAUGAGAUCGGGCGUUCGACUCGCCCCCGGGAGAUUUUUUCCUCGAGCAA [A14U G26A U57A]	≤ 0.026
CUCUAGGUAGCCAAGUUGGUUUAAGGCGCACGACUUUAAUUUAUCACUACGAAAUCUUGAGAUCGGGCGUUCGACUCGCCCCCGGGAGAUUUUUUCCUCGAGCAA [C5A A31C]	≤ 0.026
CUCUCGGAAGCCUAGUUGAUUUAAGGCGCAAGACUUUAAUUUAUCACUACGAAAUCUUGAGGUCGGACGUCCGACUCGCCCCCGGGAGAUUUUUUCCUCGAGCAA [U8A A13U G19A A62G G67A U71C]	≤ 0.026
CUCUCGGUAGCCAAGUUGGUUUAAGGGGCAAGACUUUAAUUUAUCACUACGAAAUCCUGAGAUCGGGCGUUCGACUCGCCCCCGGCAGAUUUUUUCCUCGAGCAA [C27G U57C G86C]	≤ 0.026
CUCUCGGUAGCCAAGUUGAUUUAAGGCGCAAGACUUUAAUUUAUCACUACGAAGUCUUGAGAUCGGACGUUCGACUCGCCCCCGGGAGAUUUUUUCCUCGAGCAA [G19A A54G G67A]	≤ 0.026
CUCUCGGUAGCCAAGUUGGUUUAAGGCGCAAGACUUUAAUUUAUCACUACGAAAUCUUGAGACCGGGCGUUCGACCCGCCCCCGGGAGAUUUUUUCCUCGAGCAA [U63C U76C]	0.693
CUCUCGGUAGCCAAGUUGGUUUAAGGCGCAAGACUUUAAUUUAUCACUACGAAAACUUGAGAUCGGGCGCUCGACUCGCCCCCGGGAGAUUUUUUCCUCGAGCAA [U55A U70C]	≤ 0.026
CUCUCGGAAGCCAAGUUGGUUUGAGGCGCAAGACUUUAAUUUAUCACUACGAAAUCUUGAGAUCGGGCGUUCGACUCGCGCCCCGGAGAUUUUUUCCUCGAGCAA [U8A A23G C80G G84C]	≤ 0.026
CUCUCGGUAGCCUAGGUGGUUUAAGGCGCAAGUCUUUAAUUUAUCACUACGAAAUCUUGAGAUCGGGCGUUCGACUCGCCCCCGGGAGAUUUUUUCCUCGAGCAA [A13U U16G A33U]	0.0384
